From ChEMBL document CHEMBL5247578, “Effective synthesis of benzimidazoles-imidazo[1,2-a]pyrazine conjugates: A comparative study of mono-and bis-benzimidazoles for antitumor activity” (Eur J Med Chem, 2019)

Columns and labels:
COLO 205 = assay: Antiproliferative activity against human COLO 205 cells assessed as cell growth inhibition at 10 uM incubated for 48 hrs by sulforhodamine B assay relative to control; assay type: functional
Outline: (§1)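 Single-dose NCI-60 prescreen at 10^-5 M. Cells in RPMI 1640 with 5% FBS and 2 mM L-glutamine, seeded 5,000–40,000 cells/well with 24 h preincubation, then drug exposure for 48 h at 37 °C under 5% CO2. Growth read by SRB staining of TCA-fixed cells at 515 nm against time-zero and untreated controls. Negative growth values denote cell kill.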

CCRF-CEM = assay: Antiproliferative activity against human CCRF-CEM cells assessed as cell growth inhibition at 10 uM incubated for 48 hrs by sulforhodamine B assay relative to control; assay type: functional; outline: as §1
MDA-MB-435 = assay: Growth inhibition against human MDA-MB-435 cells incubated for 48 hrs by sulforhodamine B assay; assay type: functional
HOP-92 = assay: Antiproliferative activity against human HOP-92 cells assessed as cell growth inhibition at 10 uM incubated for 48 hrs by sulforhodamine B assay relative to control; assay type: functional
Outline: (§2)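 NCI-60 one-dose prescreen at 10^-5 M. Cells grown in RPMI 1640 with 5% FBS and 2 mM glutamine, preincubated 24 h, then exposed 48 h at 37 °C. Adherent lines TCA-fixed, SRB-stained, A515 read. Growth percent relative to time-zero and control; negative values mean cell kill.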

NCI-H322M = assay: Antiproliferative activity against human NCI-H322M cells assessed as cell growth inhibition at 10 uM incubated for 48 hrs by sulforhodamine B assay relative to control; assay type: functional
Outline: (§3)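 NCI-60 single-dose screen at 10^-5 M. Cells grown in RPMI 1640 with 5% FBS and 2 mM L-glutamine, plated at 5,000–40,000 cells/well, and preincubated 24 h. Drug (DMSO stock) added and incubated 48 h at 37 °C, 5% CO2. Adherent cells fixed with cold TCA, stained with 0.4% SRB in 1% acetic acid, dye solubilized in 10 mM trizma base, A515 read. Percent growth taken against time-zero and untreated control.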

786-0 = assay: Antiproliferative activity against human 786-0 cells assessed as cell growth inhibition at 10 uM incubated for 48 hrs by sulforhodamine B assay relative to control; assay type: functional; outline: as §1
HL-60 = assay: Antiproliferative activity against human HL-60 cells assessed as cell growth inhibition at 10 uM incubated for 48 hrs by sulforhodamine B assay relative to control; assay type: functional; outline: as §2
Malme-3M = assay: Antiproliferative activity against human Malme-3M cells assessed as cell growth inhibition at 10 uM incubated for 48 hrs by sulforhodamine B assay relative to control; assay type: functional; outline: as §3
SK-MEL-28 = assay: Antiproliferative activity against human SK-MEL-28 cells assessed as cell growth inhibition at 10 uM incubated for 48 hrs by sulforhodamine B assay relative to control; assay type: functional; outline: as §3
MOLT-4 = assay: Antiproliferative activity against human MOLT-4 cells assessed as cell growth inhibition at 10 uM incubated for 48 hrs by sulforhodamine B assay relative to control; assay type: functional; outline: as §3
TK-10 = assay: Antiproliferative activity against human TK-10 cells assessed as cell growth inhibition at 10 uM incubated for 48 hrs by sulforhodamine B assay relative to control; assay type: functional; outline: as §3
SW-620 [1] = assay: Antiproliferative activity against human SW620 cells assessed as cell growth inhibition at 10 uM incubated for 48 hrs by sulforhodamine B assay relative to control; assay type: functional; outline: as §3
MDA-MB-231 = assay: Antiproliferative activity against human MDA-MB-231 cells assessed as cell growth inhibition at 10 uM incubated for 48 hrs by sulforhodamine B assay relative to control; assay type: functional; outline: as §3
SW-620 [2] = assay: Antiproliferative activity against human SW620 cells assessed as cell growth at 0.000001 M incubated for 48 hrs by SRB assay relative to control; assay type: functional; conditions: read-out: Activity
UACC-257 = assay: Antiproliferative activity against human UACC-257 cells assessed as cell growth inhibition at 10 uM incubated for 48 hrs by sulforhodamine B assay relative to control; assay type: functional; outline: as §3
SR = assay: Antiproliferative activity against human SR cells assessed as cell growth inhibition at 10 uM incubated for 48 hrs by sulforhodamine B assay relative to control; assay type: functional; outline: as §3
SK-OV-3 = assay: Antiproliferative activity against human SK-OV-3 cells assessed as cell growth inhibition at 10 uM incubated for 48 hrs by sulforhodamine B assay relative to control; assay type: functional; outline: as §3
MCF7 = assay: Antiproliferative activity against human MCF7 cells assessed as cell growth inhibition at 10 uM incubated for 48 hrs by sulforhodamine B assay relative to control; assay type: functional; outline: as §3
ACHN = assay: Antiproliferative activity against human ACHN cells assessed as cell growth inhibition at 10 uM incubated for 48 hrs by sulforhodamine B assay relative to control; assay type: functional; outline: as §1
OVCAR-5 = assay: Antiproliferative activity against human OVCAR-5 cells assessed as cell growth inhibition at 10 uM incubated for 48 hrs by sulforhodamine B assay relative to control; assay type: functional; outline: as §3
BT-549 = assay: Antiproliferative activity against human BT-549 cells assessed as cell growth inhibition at 10 uM incubated for 48 hrs by sulforhodamine B assay relative to control; assay type: functional; outline: as §1
OVCAR-4 = assay: Antiproliferative activity against human OVCAR-4 cells assessed as cell growth inhibition at 10 uM incubated for 48 hrs by sulforhodamine B assay relative to control; assay type: functional; outline: as §3
CAKI-1 = assay: Antiproliferative activity against human CAKI-1 cells assessed as cell growth inhibition at 10 uM incubated for 48 hrs by sulforhodamine B assay relative to control; assay type: functional; outline: as §1
OVCAR-3 = assay: Antiproliferative activity against human OVCAR-3 cells assessed as cell growth inhibition at 10 uM incubated for 48 hrs by sulforhodamine B assay relative to control; assay type: functional; outline: as §3
HCC 2998 = assay: Antiproliferative activity against human HCC 2998 cells assessed as cell growth inhibition at 10 uM incubated for 48 hrs by sulforhodamine B assay relative to control; assay type: functional; outline: as §2
NCI-H226 = assay: Antiproliferative activity against human NCI-H226 cells assessed as cell growth inhibition at 10 uM incubated for 48 hrs by sulforhodamine B assay relative to control; assay type: functional; outline: as §3
HOP-62 = assay: Antiproliferative activity against human HOP-62 cells assessed as cell growth inhibition at 10 uM incubated for 48 hrs by sulforhodamine B assay relative to control; assay type: functional; outline: as §2
DU-145 = assay: Antiproliferative activity against human DU-145 cells assessed as cell growth inhibition at 10 uM incubated for 48 hrs by sulforhodamine B assay relative to control; assay type: functional; outline: as §2
KM12 = assay: Antiproliferative activity against human KM12 cells assessed as cell growth inhibition at 10 uM incubated for 48 hrs by sulforhodamine B assay relative to control; assay type: functional; outline: as §3
[3] = n-Octanol/phosphate buffer partition coefficient, logP of the compound at pH 7.4 incubated for 85 mins by shake-flask method; assay type: physicochemical
Outline: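 Octanol–water partition by shake-flask: n-octanol with 0.15 M phosphate buffer pH 7.4 at 10:1 volumes. Buffer-phase absorbance read before mixing, then shaken 50 min and centrifuged at 2500 rpm for 35 min. Buffer absorbance read again; P = (Ai−Af)/Af × Vw/Vo.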

Question: With `c1ccc(Cn2cnc3ccc(-c4nc(-c5ccc6c(c5)ncn6C5CCCCC5)cn5ccnc45)cc32)cc1` as the molecule, how does the inhibition at 10 µM (COLO 205) read?
Answer: -29.9%

Question: And the inhibition at 10 µM (CCRF-CEM)?
Answer: 94.4%

Question: What about the GI50 (MDA-MB-435) of the same molecule?
Answer: 2.2 µM

Question: What about the inhibition at 10 µM (HOP-92) of the same molecule?
Answer: -83.6%

Question: And the inhibition at 10 µM (NCI-H322M)?
Answer: 84%

Question: What about the inhibition at 10 µM (786-0) of the same molecule?
Answer: -19.4%

Question: What about the inhibition at 10 µM (HL-60) of the same molecule?
Answer: -20.8%

Question: What about the inhibition at 10 µM (Malme-3M) of the same molecule?
Answer: -15.4%

Question: What about the inhibition at 10 µM (SK-MEL-28) of the same molecule?
Answer: 99.6%

Question: What about the inhibition at 10 µM (MOLT-4) of the same molecule?
Answer: 95.6%

Question: What about the inhibition at 10 µM (TK-10) of the same molecule?
Answer: 94.8%

Question: And the inhibition at 10 µM (SW-620 [1])?
Answer: 97.8%

Question: And the inhibition at 10 µM (MDA-MB-231)?
Answer: -70.1%

Question: And the growth at 1 µM (SW-620 [2])?
Answer: 108%

Question: And the inhibition at 10 µM (UACC-257)?
Answer: -32.7%

Question: What about the inhibition at 10 µM (SR) of the same molecule?
Answer: 94.5%

Question: What about the inhibition at 10 µM (SK-OV-3) of the same molecule?
Answer: -22.2%

Question: And the inhibition at 10 µM (MCF7)?
Answer: 98%

Question: What about the inhibition at 10 µM (ACHN) of the same molecule?
Answer: 80.1%

Question: What about the inhibition at 10 µM (OVCAR-5) of the same molecule?
Answer: -29%

Question: And the inhibition at 10 µM (BT-549)?
Answer: -44.7%

Question: And the inhibition at 10 µM (OVCAR-4)?
Answer: 83.2%

Question: And the inhibition at 10 µM (CAKI-1)?
Answer: 56.7%

Question: What about the inhibition at 10 µM (OVCAR-3) of the same molecule?
Answer: -35.7%

Question: What about the inhibition at 10 µM (HCC 2998) of the same molecule?
Answer: -88%

Question: What about the inhibition at 10 µM (NCI-H226) of the same molecule?
Answer: -63.1%

Question: What about the inhibition at 10 µM (HOP-62) of the same molecule?
Answer: -9.39%

Question: And the inhibition at 10 µM (DU-145)?
Answer: -28.2%

Question: And the inhibition at 10 µM (KM12)?
Answer: -39.4%

Question: And the logD at 1.417 h [3]?
Answer: 1.61
